Test results from ChEMBL document CHEMBL2375308, “Synthesis and selected immunological properties of substituted quino[3,2-b]benzo[1,4]thiazines” (Eur J Med Chem, 2013).
Active and inactive are the calls of the source. The calls are words filed in the database; no cut-off is given here.

Legend:
PBMC [1] = test: Cytotoxicity against human PBMC cells at 50 ug/mL after 24 hrs by MTT assay relative to DMSO-treated control; format: cell-based
Outline: (§1)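 Ficoll-isolated PBMC ([…]) in supplemented RPMI-1640, 2 × 10⁵/well, cultured 24 h with the preparations at the indicated concentrations; compounds dissolved in DMSO (10 mg/mL stock) and diluted in medium.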

A-431 [2] = test: Growth inhibition of human A431 cells at 10 ug/mL after 3 days by MTT assay relative to control; format: functional; conditions: A-431, 72 h, read-out: GI
Outline: (§2)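 Lines resuspended in culture medium: L-1210 at 1.5 × 10⁴ cells/well, SW-948 and A-431 at 2.5 × 10⁴ cells/well. Preparations added over […], cisplatin reference at the same concentrations. 3-day incubation, proliferation by MTT; mean OD of quadruplicate wells ±SE, expressed as percentage inhibition.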

PBMC [3] = test: Inhibition of LPS-induced TNFalpha production in human PBMC at 25 ug/mL after overnight incubation relative to DMSO-treated control; format: functional
Outline: (§3)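 Single-donor venous blood diluted 10× in RPMI-1640, 1 mL aliquots, stimulated with LPS (E. coli O111:B4). Compounds added at […]; corresponding DMSO dilutions as controls. Overnight incubation, supernatants frozen at −20 °C, TNF-α measured by biological assay; percentage inhibition versus DMSO control.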

PBMC [4] = test: Cytotoxicity against human PBMC cells at 10 ug/mL after 24 hrs by MTT assay relative to DMSO-treated control; format: cell-based; outline: as §1
SW948 [5] = test: Growth inhibition of human SW948 cells at 10 to 50 ug/mL after 3 days by MTT assay; format: functional, cell-based; outline: as §2
L1210 [6] = test: Growth inhibition of mouse L1210 cells at 10 ug/mL after 3 days by MTT assay relative to control; format: functional; conditions: L1210, 72 h, read-out: GI; outline: as §2
L1210 [7] = test: Growth inhibition of mouse L1210 cells at 10 to 50 ug/mL after 3 days by MTT assay; format: functional, cell-based; outline: as §2
PBMC [8] = test: Inhibition of LPS-induced TNFalpha production in human PBMC at 5 ug/mL after overnight incubation relative to DMSO-treated control; format: functional; outline: as §3
PBMC [9] = test: Antiproliferative activity against PHA-stimulated human PBMC at 10 ug/mL after 4 days by MTT assay relative to DMSO-treated control; format: functional
Outline: (§4)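 PBMC from one donor's heparinized blood, Ficoll gradient isolated, in RPMI-1640 with 10% FCS; 2 × 10⁵ cells/well. PHA added at […]; compounds from DMSO stock (10 mg/mL) diluted in medium; matching DMSO dilutions as control. Four-day culture, proliferation read by MTT colorimetry; percentage inhibition versus control.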

SW948 [10] = test: Growth inhibition of human SW948 cells at 10 ug/mL after 3 days by MTT assay relative to control; format: functional; conditions: SW948, 72 h, read-out: GI; outline: as §2
PBMC [11] = test: Antiproliferative activity against PHA-stimulated human PBMC at 50 ug/mL after 4 days by MTT assay relative to DMSO-treated control; format: functional; outline: as §4
A-431 [12] = test: Growth inhibition of human A431 cells at 10 to 50 ug/mL after 3 days by MTT assay; format: functional, cell-based; outline: as §2
SW948 [13] = test: Growth inhibition of human SW948 cells at 5 ug/mL after 3 days by MTT assay relative to control; format: functional; conditions: SW948, 72 h, read-out: GI; outline: as §2

CC(=O)NCCCCN1c2ccc(Cl)cc2Sc2cc3ccccc3nc21
Activity (PBMC [1]): Non-toxic | inhibition of growth at 10 µg/mL (A-431 [2]): 91.8% | inhibition at 25 µg/mL (PBMC [3]): 53.4% | Activity (PBMC [4]): Non-toxic | growth inhibition (GI) (SW948 [5]): Active | inhibition of growth at 10 µg/mL (L1210 [6]): 91.8% | growth inhibition (GI) (L1210 [7]): Active | inhibition at 5 µg/mL (PBMC [8]): 13.2% | Activity (PBMC [9]): 71.2% | inhibition of growth at 10 µg/mL (SW948 [10]): 91.8% | Activity (PBMC [11]): 92.6% | growth inhibition (GI) (A-431 [12]): Active

CSc1ccc2c(c1)Sc1cc3ccccc3nc1N2CCCCNC(=O)NCCCl
Activity (PBMC [1]): 95.1% | inhibition of growth at 10 µg/mL (A-431 [2]): 91.8% | inhibition of growth at 5 µg/mL (SW948 [13]): 96% | inhibition at 25 µg/mL (PBMC [3]): 47.5% | Activity (PBMC [4]): 4.2% | growth inhibition (GI) (SW948 [5]): Active | inhibition of growth at 10 µg/mL (L1210 [6]): 91.8% | growth inhibition (GI) (L1210 [7]): Active | inhibition at 5 µg/mL (PBMC [8]): 73.3% | Activity (PBMC [9]): 94.8% | inhibition of growth at 10 µg/mL (SW948 [10]): 91.8% | Activity (PBMC [11]): 92.7% | growth inhibition (GI) (A-431 [12]): Active

O=C(NCCCl)NCCCN1c2ccc(Cl)cc2Sc2cc3ccccc3nc21
Activity (PBMC [1]): 89.5% | inhibition of growth at 10 µg/mL (A-431 [2]): 91.8% | inhibition of growth at 5 µg/mL (SW948 [13]): 96% | inhibition at 25 µg/mL (PBMC [3]): 72.1% | Activity (PBMC [4]): 15.9% | growth inhibition (GI) (SW948 [5]): Active | inhibition of growth at 10 µg/mL (L1210 [6]): 91.8% | growth inhibition (GI) (L1210 [7]): Active | inhibition at 5 µg/mL (PBMC [8]): 9.2% | Activity (PBMC [9]): 98.6% | inhibition of growth at 10 µg/mL (SW948 [10]): 91.8% | Activity (PBMC [11]): 100% | growth inhibition (GI) (A-431 [12]): Active

Clc1ccc2c(c1)Sc1cc3ccccc3nc1N2
Activity (PBMC [1]): Non-toxic | inhibition at 25 µg/mL (PBMC [3]): 9.6% | Activity (PBMC [4]): Non-toxic | inhibition at 5 µg/mL (PBMC [8]): 2% | Activity (PBMC [9]): -0.3% | Activity (PBMC [11]): 5.7%

Cc1ccc(S(=O)(=O)NCCCN2c3ccccc3Sc3cc4ccccc4nc32)cc1
Activity (PBMC [1]): Non-toxic | inhibition at 25 µg/mL (PBMC [3]): 15.6% | Activity (PBMC [4]): Non-toxic | inhibition at 5 µg/mL (PBMC [8]): 3.8% | Activity (PBMC [9]): 6.6% | Activity (PBMC [11]): -0.8%

CCOC(=O)NCCCCN1c2ccc(Cl)cc2Sc2cc3ccccc3nc21
Activity (PBMC [1]): Non-toxic | inhibition at 25 µg/mL (PBMC [3]): 8.41% | Activity (PBMC [4]): Non-toxic | inhibition at 5 µg/mL (PBMC [8]): 13.2% | Activity (PBMC [9]): -0.7% | Activity (PBMC [11]): -12%

Cc1ccc(S(=O)(=O)NCCCN2c3ccc(Cl)cc3Sc3cc4ccccc4nc32)cc1
Activity (PBMC [1]): Non-toxic | inhibition at 25 µg/mL (PBMC [3]): 20.9% | Activity (PBMC [4]): Non-toxic | inhibition at 5 µg/mL (PBMC [8]): 5.9% | Activity (PBMC [9]): 12.9% | Activity (PBMC [11]): 22.7%

O=C(NCCCl)NCCCCN1c2ccccc2Sc2cc3ccccc3nc21
Activity (PBMC [1]): Non-toxic | inhibition at 25 µg/mL (PBMC [3]): 4.3% | Activity (PBMC [4]): 7.9% | inhibition at 5 µg/mL (PBMC [8]): -1.8% | Activity (PBMC [9]): 16.6% | Activity (PBMC [11]): 88.7%

CSc1ccc2c(c1)Sc1cc3ccccc3nc1N2CCCNS(C)(=O)=O
Activity (PBMC [1]): Non-toxic | inhibition at 25 µg/mL (PBMC [3]): 47.5% | Activity (PBMC [4]): Non-toxic | inhibition at 5 µg/mL (PBMC [8]): 73.7% | Activity (PBMC [9]): 57.3% | Activity (PBMC [11]): 65.4%
